Assay results published in ChEMBL document CHEMBL1125023, “Flexible N-methyl-4-phenyl-1,2,3,6-tetrahydropyridine analogues: synthesis and monoamine oxidase catalyzed bioactivation” (J Med Chem, 1990).

Columns and labels:
[1] = species on record: Rattus norvegicus; assay: Tested for pargyline-induced inhibition of MAO-catalyzed oxidation in rat brain mitochondria (Specific inhibitor = Pargyline hydrochloride at 2.5 uM) (Control = 17.95); assay type: functional
[2] = molecular target: T1, Monoamine oxidase (Rattus norvegicus, UniProt P19643+P21396); assay: Kinetic constant (Vmax) determined in rat brain mitochondria.
T1 sequence (P19643 whole entry): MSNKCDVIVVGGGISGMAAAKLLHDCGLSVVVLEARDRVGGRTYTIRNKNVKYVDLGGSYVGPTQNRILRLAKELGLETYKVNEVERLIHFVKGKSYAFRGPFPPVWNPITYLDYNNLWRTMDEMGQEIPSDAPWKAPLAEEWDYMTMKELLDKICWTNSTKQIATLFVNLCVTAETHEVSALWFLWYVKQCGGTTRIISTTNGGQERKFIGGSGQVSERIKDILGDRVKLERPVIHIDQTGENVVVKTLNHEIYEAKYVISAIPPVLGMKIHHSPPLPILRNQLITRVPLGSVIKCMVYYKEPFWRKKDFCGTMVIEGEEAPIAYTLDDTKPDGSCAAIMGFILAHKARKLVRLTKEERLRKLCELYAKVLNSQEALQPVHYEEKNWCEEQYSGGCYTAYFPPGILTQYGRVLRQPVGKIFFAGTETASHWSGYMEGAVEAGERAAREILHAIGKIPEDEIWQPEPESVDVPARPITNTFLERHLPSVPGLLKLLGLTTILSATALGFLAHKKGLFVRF
T1 sequence (P21396 whole entry): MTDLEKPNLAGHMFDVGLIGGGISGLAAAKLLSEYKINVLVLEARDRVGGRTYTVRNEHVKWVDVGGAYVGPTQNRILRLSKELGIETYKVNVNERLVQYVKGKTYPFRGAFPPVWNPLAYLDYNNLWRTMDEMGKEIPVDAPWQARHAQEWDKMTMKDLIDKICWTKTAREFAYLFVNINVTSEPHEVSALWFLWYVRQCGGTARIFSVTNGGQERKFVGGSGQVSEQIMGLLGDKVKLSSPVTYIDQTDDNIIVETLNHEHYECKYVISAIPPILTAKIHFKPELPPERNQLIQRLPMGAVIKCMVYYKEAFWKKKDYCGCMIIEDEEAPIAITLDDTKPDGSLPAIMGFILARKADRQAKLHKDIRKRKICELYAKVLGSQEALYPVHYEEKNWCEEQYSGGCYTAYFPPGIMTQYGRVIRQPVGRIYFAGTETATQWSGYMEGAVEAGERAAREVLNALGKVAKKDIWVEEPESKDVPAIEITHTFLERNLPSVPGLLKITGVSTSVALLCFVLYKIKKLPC
How it was run: (§1)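 Mitochondria from rat brain were isolated by differential centrifugation with a Ficoll gradient, lysed in pH 7.4 phosphate buffer with sodium azide, and diluted to 400–800 μg protein/mL. Incubations at 37 °C for 30 min used seven substrate concentrations from 0.0125 to 1 mM, plus 2 and 4 mM for poor substrates. H2O2 was read with ABTS–horseradish peroxidase. Km and Vmax came from Lineweaver-Burk plots: three days, duplicates, mean of six ± SD.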

[3] = molecular target: T1, Monoamine oxidase; assay: Ratio of Kinetic constants (Km vs. Vmax).; assay type: protein assay
[4] = species on record: Rattus norvegicus; assay: (§2) Kinetic constant (Km) determined in rat brain mitochondria; assay type: functional; how it was run: as §1
[5] = system: Monoamine oxidase (Rattus norvegicus); assay: Percent inhibition of MAO-catalyzed oxidation in rat brain mitochondria induced by pargyline
[6] = molecular target: T1, Monoamine oxidase; assay: as §2; how it was run: as §1
[7] = species on record: Rattus norvegicus; assay: Tested for pargyline-induced inhibition of MAO-catalyzed oxidation in rat brain mitochondria (Specific inhibitor = Pargyline hydrochloride at 2.5 uM) (Control = 33.85); assay type: functional
[8] = species on record: Rattus norvegicus; assay: Tested for pargyline-induced inhibition of MAO-catalyzed oxidation in rat brain mitochondria (Specific inhibitor = Pargyline hydrochloride at 2.5 uM) (Control = 19.20); assay type: functional
[9] = species on record: Rattus norvegicus; assay: Tested for pargyline-induced inhibition of MAO-catalyzed oxidation in rat brain mitochondria (Specific inhibitor = Pargyline hydrochloride at 2.5 uM) (Control = 18.87); assay type: functional
[10] = molecular target: T1, Monoamine oxidase; assay: as §2; remark: listed apart in the source
How it was run: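 Rat brain mitochondria (Ficoll gradient, lysed in phosphate buffer pH 7.4 with azide) at 400–800 μg protein/mL. Incubated 30 min at 37 °C with substrate at 0.0125–1 mM, plus 2 and 4 mM for poor substrates. H2O2 read by ABTS–horseradish peroxidase against a standard curve. Km by Lineweaver-Burk; three separate days in duplicate, mean of six ± SD.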

[11] = molecular target: T1, Monoamine oxidase; assay: Tested for pargyline-induced inhibition of MAO-catalyzed oxidation in rat brain mitochondria (Specific inhibitor = Pargyline hydrochloride at 2.5 uM) (Control = 16.58); assay type: functional
[12] = species on record: Rattus norvegicus; assay: Tested for pargyline-induced inhibition of MAO-catalyzed oxidation in rat brain mitochondria (Specific inhibitor = Pargyline hydrochloride at 2.5 uM) (Control = 28.60); assay type: functional
[13] = species on record: Rattus norvegicus; assay: Tested for pargyline-induced inhibition of MAO-catalyzed oxidation in rat brain mitochondria (Specific inhibitor = Pargyline hydrochloride at 2.5 uM) (Control = 30.65); assay type: functional
[14] = species on record: Rattus norvegicus; assay: Tested for pargyline-induced inhibition of MAO-catalyzed oxidation in rat brain mitochondria (Specific inhibitor = Pargyline hydrochloride at 2.5 uM) (Control = 31.40); assay type: functional

For `CN1CC=C(CCc2ccccc2)CC1`, which Inhibition ((nM of H202) min-1 (ug of protein)-1) [1] is on record?
Its Inhibition ((nM of H202) min-1 (ug of protein)-1) is 8.22.

What about the Vmax [2] of the same compound?
Its Vmax is 38533000 (nM of H202) min-1 (ug of protein)-1.

What about the Ratio [3] of the same compound?
The Ratio was 3.74.

And the Km [4]?
The Km was 119 µM.

What about the Inhibition [5] of the same compound?
The Inhibition was 54%.

Which Vmax [2] does the source give for `CN1CC=C(/C=C/c2cccc(Br)c2)CC1` here?
Its Vmax is 2690000 (nM of H202) min-1 (ug of protein)-1.

What about the Km [6] of the same compound?
Its Km is 187 µM.

And the Ratio [3]?
The Ratio was 0.565.

`CN1CC=C(Cc2cccs2)CC1` was tested. Which Vmax [2] did it give?
The Vmax was 38133000 (nM of H202) min-1 (ug of protein)-1.

What about the Ratio [3] of the same compound?
The Ratio was 9.86.

And the Inhibition ((nM of H202) min-1 (ug of protein)-1) [7]?
The Inhibition ((nM of H202) min-1 (ug of protein)-1) was 10.9.

What about the Km [4] of the same compound?
Its Km is 42.2 µM.

What about the Inhibition [5] of the same compound?
The Inhibition was 68%.

With `Cc1ccccc1CC1=CCN(C)CC1` as the compound, how does the Vmax [2] read?
The Vmax was 21933000 (nM of H202) min-1 (ug of protein)-1.

What about the Ratio [3] of the same compound?
Its Ratio is 3.71.

And the Inhibition ((nM of H202) min-1 (ug of protein)-1) [8]?
Its Inhibition ((nM of H202) min-1 (ug of protein)-1) is 9.24.

What about the Km [4] of the same compound?
The Km was 58.8 µM.

`CC(C1=CCN(C)CC1)c1ccccc1` (stereo not given) was tested. Which Vmax [2] did it give?
The Vmax was 4187000 (nM of H202) min-1 (ug of protein)-1.

What about the Km [6] of the same compound?
The Km was 70.2 µM.

What about the Ratio [3] of the same compound?
The Ratio was 1.26.

How did the Vmax [2] turn out when `CN1CC=C(Cc2ccc(Cl)cc2)CC1` was run?
The Vmax was 23900000 (nM of H202) min-1 (ug of protein)-1.

And the Inhibition ((nM of H202) min-1 (ug of protein)-1) [9]?
Its Inhibition ((nM of H202) min-1 (ug of protein)-1) is 10.3.

And the Ratio [3]?
The Ratio was 5.15.

What about the Km [4] of the same compound?
The Km was 49.4 µM.

What does the source list for `CN1CC=C(Cc2ccc(I)cc2)CC1`?
Vmax [2]: 6290000 (nM of H202) min-1 (ug of protein)-1; Km [6]: 36.1 µM; Ratio [3]: 2.38

`CN1CC=C(Cc2ccc(O)cc2)CC1` was tested. Which Vmax [2] did it give?
The Vmax was 9850000 (nM of H202) min-1 (ug of protein)-1.

What about the Km [6] of the same compound?
The Km was 363 µM.

And the Ratio [3]?
Its Ratio is 0.38.

Which Vmax [2] does the source give for `CN1CC=C(c2ccccc2)CC1` here?
The Vmax was 27033000 (nM of H202) min-1 (ug of protein)-1.

What about the Km [10] of the same compound?
The Km was 134 µM.

And the Inhibition [11]?
The Inhibition was 0 (nM of H202) min-1 (ug of protein)-1.

With `Cc1ccc(CC2=CCN(C)CC2)cc1` as the compound, how does the Vmax [2] read?
The Vmax was 8.1e+06 (nM of H202) min-1 (µg of protein)-1.

What about the Km [6] of the same compound?
The Km was 15.9 µM.

What about the Ratio [3] of the same compound?
The Ratio was 5.17.

What does the source list for `CN1CC=C(C(Oc2ccc(Br)cc2)c2ccccc2)CC1` (stereo not given)?
Vmax [2]: 3137000 (nM of H202) min-1 (ug of protein)-1; Km [6]: 57.2 µM; Ratio [3]: 0.74

What does the source list for `CN1CC=C(Cc2cccc3ccccc23)CC1`?
Vmax [2]: 38233000 (nM of H202) min-1 (ug of protein)-1; Ratio [3]: 5.03; Inhibition ((nM of H202) min-1 (ug of protein)-1) [12]: 26.4; Km [4]: 76.5 µM; Inhibition [5]: 8%

What does the source list for `NCc1ccccc1` [BENZYLAMINE]?
Vmax [2]: 33600000 (nM of H202) min-1 (ug of protein)-1; Km [6]: 169 µM

How did the Vmax [2] turn out when `Cc1cccc(CC2=CCN(C)CC2)c1` was run?
The Vmax was 45533000 (nM of H202) min-1 (ug of protein)-1.

What about the Inhibition ((nM of H202) min-1 (ug of protein)-1) [13] of the same compound?
The Inhibition ((nM of H202) min-1 (ug of protein)-1) was 9.49.

What about the Ratio [3] of the same compound?
The Ratio was 6.95.

What about the Km [4] of the same compound?
Its Km is 77.1 µM.

Which results are given for `CN1CC=C(Cc2ccccc2)CC1`?
Vmax [2]: 39800000 (nM of H202) min-1 (ug of protein)-1; Ratio [3]: 9.36; Inhibition ((nM of H202) min-1 (ug of protein)-1) [14]: 3.71; Km [4]: 44.4 µM

`COc1ccc(CC2=CCN(C)CC2)cc1` was tested. Which Vmax [2] did it give?
The Vmax was 18000000 (nM of H202) min-1 (ug of protein)-1.

What about the Km [6] of the same compound?
Its Km is 24.8 µM.

What about the Ratio [3] of the same compound?
Its Ratio is 7.87.

Which Vmax [2] does the source give for `CN1CC=C(CCc2cccc(Cl)c2)CC1` here?
Its Vmax is 6477000 (nM of H202) min-1 (ug of protein)-1.

And the Km [6]?
The Km was 20.8 µM.

What about the Ratio [3] of the same compound?
Its Ratio is 4.44.
